Experimental data reported in ChEMBL document CHEMBL2029208 (Bioorg Med Chem, 2012).
Converted amounts (≈) assume the structure as drawn. The source made the active and inactive calls. The calls are words filed in the database; no cut-off is given here.

Tests used:
[1] = system: Mycobacterium tuberculosis; assay: microbe, parasite or virus in culture; type: functional; settings: H37Ra
[2] = biological target: T1, Bifunctional epoxide hydrolase 2 (Homo sapiens, UniProt P34913);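 further: recombinant enzyme with CMNPC substrate, fluorescence readout of 6-methoxy-2-naphthaldehyde formed over a 10 min reaction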
T1 sequence (P34913 whole entry): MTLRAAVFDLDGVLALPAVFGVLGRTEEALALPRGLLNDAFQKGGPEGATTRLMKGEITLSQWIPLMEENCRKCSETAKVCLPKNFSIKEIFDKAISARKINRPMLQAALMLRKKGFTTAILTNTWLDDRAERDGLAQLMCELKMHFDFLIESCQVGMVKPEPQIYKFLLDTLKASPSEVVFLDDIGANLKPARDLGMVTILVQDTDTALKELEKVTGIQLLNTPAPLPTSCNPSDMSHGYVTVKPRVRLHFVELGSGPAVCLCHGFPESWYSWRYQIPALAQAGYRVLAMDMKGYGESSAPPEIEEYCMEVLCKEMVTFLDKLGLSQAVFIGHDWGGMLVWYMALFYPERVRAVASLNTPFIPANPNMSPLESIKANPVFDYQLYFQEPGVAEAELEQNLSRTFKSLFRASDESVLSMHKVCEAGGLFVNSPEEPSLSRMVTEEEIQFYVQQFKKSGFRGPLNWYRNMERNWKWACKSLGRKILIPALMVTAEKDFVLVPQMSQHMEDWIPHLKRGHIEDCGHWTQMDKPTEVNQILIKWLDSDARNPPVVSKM

[3] = system: Mycobacterium tuberculosis; assay: Antimycobacterial activity against Mycobacterium tuberculosis H37Ra at 10 uM; type: functional, organism-based
[4] = system: Mycobacterium tuberculosis; assay: Inhibition of Mycobacterium tuberculosis epoxide hydrolase E expressed in Escherichia coli BL21AI cells using cyano(6-methoxy-2-napthalenyl)methyl[(2,3)-3-phenyloxiranyl] methyl ester carbonate as substrate at 10 nM preincubated for 10 mins before substrate addition measured after 30 mins by spectrofluorometric analysis
[5] = system: Mycobacterium tuberculosis; assay: Antimycobacterial activity against Mycobacterium tuberculosis H37Ra infected in gamma interferon-knockout mouse assessed as reduction in lung CFU load at 150 mg/kg, po BID dosage beginning at 15 post infection for 9 days (reference value: 8.86 +/- 0.02 log10CFU); type: functional
[6] = Drug uptake in mouse serum at 140 mg/kg, po administered in 30% Captisol measured after 2 hrs by LC-MS/MS analysis; type: ADME, organism-based; set-up: dose 140 mg/kg, route oral; settings: read-out: Drug uptake
In short: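 Non-genetically modified mice were dosed at 140 mg/kg in 30% Captisol by gavage. Blood was clotted for at least 1 h and spun at ~3000g for 15 min, and serum was frozen at −70°C. Serum was diluted 4:1 with methanol containing warfarin (final 5 μM) as internal standard and centrifuged. Samples were quantified by LC/MS against a 7-point calibration curve.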

[7] = system: Mycobacterium tuberculosis; assay: Antimycobacterial activity against Mycobacterium tuberculosis H37Ra infected in gamma interferon-knockout mouse assessed as reduction in spleen CFU load at 150 mg/kg, po BID dosage beginning at 15 post infection for 9 days (reference value: 7.30 +/- 0.09 log10CFU); type: functional
[8] = mycobacterium tuberculosis h37ra, cytosol, 5 µM
[9] = system: Mycobacterium tuberculosis; assay: Antimycobacterial activity against Mycobacterium tuberculosis H37Ra infected in gamma interferon-knockout mouse assessed as reduction in lung CFU load at 25 mg/kg, po BID dosage beginning at 15 post infection for 9 days (reference value: 8.86 +/- 0.02 log10CFU); type: functional
[10] = system: Mycobacterium tuberculosis; assay: Antimycobacterial activity against Mycobacterium tuberculosis H37Ra infected in gamma interferon-knockout mouse assessed as reduction in spleen CFU load at 25 mg/kg, po BID dosage beginning at 15 post infection for 9 days (reference value: 7.30 +/- 0.09 log10CFU); type: functional

Row | Structure (SMILES) | MIC [1] [µg/mL] | IC50 [2] [nM] | Activity [3] | also measured
1 | O=C(NC12CC3CC(CC(C3)C1)C2)N[C@H]1CC[C@H](OC(=O)c2ccccc2)CC1 | > 79 | 1 | inactive | 
2 | O=C(Nc1ccc(F)c(F)c1F)NC1C2CC3CC(C2)CC1C3 (stereo not given) |  |  |  | inhibition [4]: 68%
3 | COC(=O)c1ccc(NC(=O)NC23CC4CC(CC(C4)C2)C3)cc1O | 1.1 (≈ 3.19 µM) |  | inactive | log10cfu [5]: 8.77; concentration at 2 h [6]: 3000 nM; log10cfu [7]: 7.31
4 | O=C(NC12CC3CC(CC(C3)C1)C2)N[C@H]1CC[C@H](Oc2ccc(C(=O)O)cc2)CC1 | 21 (≈ 50.9 µM) |  | inactive | 
5 | CCCCCO[C@H]1CC[C@H](NC(=O)NC23CC4CC(CC(C4)C2)C3)CC1 | 25 (≈ 69 µM) |  |  | Drug uptake [8]: 128 ng; inhibition [4]: 93%
6 | COC(=O)c1cccc(O[C@H]2CC[C@@H](NC(=O)NC34CC5CC(CC(C5)C3)C4)CC2)c1 | > 85 | 2.5 | inactive | 
7 | O=C(Nc1ccc(OCCCN2CCOCC2)cc1)NC12CC3CC(CC(C3)C1)C2 | > 17 |  |  | Drug uptake [8]: 103 ng; inhibition [4]: 19%
8 | COC(=O)c1ccc(NC(=O)NC2CCCCCC2)cc1 | 3.63 (≈ 12.5 µM) | 12.3 | inactive | 
9 | O=C(Nc1cccc(C(=O)O)c1)NC12CC3CC(CC(C3)C1)C2 | 7.8 (≈ 24.8 µM) |  | Active | 
10 | NNC(=O)c1ccncc1 [ISONIAZID] | 0.08 (≈ 0.583 µM) |  |  | log10cfu [9]: 5.41; log10cfu [10]: 3.63
11 | COC(=O)c1ccc(NC(=O)NC2C3CC4CC(C3)CC2C4)cc1O (stereo not given) | 0.1 (≈ 0.29 µM) |  |  | log10cfu [5]: 8.74; log10cfu [7]: 7.33
12 | O=C(Nc1ccc(N2CCOCC2)cc1)NC12CC3CC(CC(C3)C1)C2 | 18 (≈ 50.6 µM) | 5.2 |  | 
13 | O=C(NC12CC3CC(CC(C3)C1)C2)N[C@H]1CC[C@@H](Oc2ccc(C(F)(F)F)cn2)CC1 | 1.37 (≈ 3.13 µM) | 1.8 |  | 
